This is a sample that favours compounds with a hit; in the whole collection about 2.4% have one here.
SR-BI uptake up: SR-BI HDL lipid transfer activation. CHO ldlA[mSR-BI] cells, DiI-HDL uptake fluorescence, 3 h; 100 = double the neutral-control signal. activation, % at 12.5 µM. actives 0.096% (n = 320,000);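 active = mean replicate activation of at least 60% and every replicate at or above 60%; inconclusive = mean or all-replicate condition met, but not both; inactive = mean below 60% and not all replicates reaching 60%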;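 note: 0% = median plate neutral-control signal and 100% = twice that signal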
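Test system: SR-BI-overexpressing, LDLR-lacking CHO cells; Also added: labelled HDL, 10 µg/mL; Measured by: bottom-read cell fluorescence after medium removal, ex 550/em 595 nm; Timing: 3 h uptake period with compound, 37 °C; Buffer or medium: F12, 0.5% BSA, 25 mM HEPES; Doses: single compound concentration, delivered by pin transfer.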
HTR2A ag: agonists of mouse serotonin 5-HT2A receptor (HTR2A). CHO-K1 mHTR2A beta-arrestin complementation, luminescence; percent of 30 µM serotonin response. activation, % at 7.6 µM. actives 0.66% (n = 360,000). AID 624169;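 active = activation above a run cutoff, the mean activation of all tested compounds plus 3 SD, cut at about 14% in these data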;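 note: 0% = plate median of compound wells and 100% = 30 µM serotonin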
Calb FLC: C. albicans growth modulation with fluconazole; AID 1979; actives 0.57% (n = 300,000); C. albicans CaCi-2 + fluconazole, Alamar Blue growth, 48 h; growth inhibition, % (concentration not given with the values);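 active = growth inhibition above about 58% in most replicates, limit read from the data, passing the limit was not always enough; inconclusive = exactly half the replicates above a set limit; inactive = most replicates below a set limit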;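 note: all wells also contain fluconazole at 8 µg/ml as a sub-toxic cotreatment; 0% = median of DMSO wells and 100% = median of geldanamycin control wells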
Ins promoter up: MIN6 insulin promoter up-regulation | z-score at 5 µM | actives 0.3% (n = 190,000) | MIN6 insulin promoter-GFP reporter, high-content imaging; hits give high values;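 active = z-score above 3 at 5 µM with at least 500 cells counted in the well; inconclusive = wells under 500 cells, flagged as cytotoxic or low count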
SR-BI HDL uptake: inhibitors of mouse SR-BI mediated HDL lipid uptake. Q61009. ldlA[mSR-BI] CHO cells, DiI-HDL uptake fluorescence, 3 h. inhibition, % at 12.5 µM. actives 0.96% (n = 320,000). AID 488896;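 active = mean replicate inhibition of at least 70% and a set share of replicates each scoring 70 or more; inconclusive = meets just one of the two criteria; inactive = fails both criteria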;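 note: 0% = median of neutral control wells and 100% = median of positive control wells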
Target sequence (Q61009 whole entry, looked up): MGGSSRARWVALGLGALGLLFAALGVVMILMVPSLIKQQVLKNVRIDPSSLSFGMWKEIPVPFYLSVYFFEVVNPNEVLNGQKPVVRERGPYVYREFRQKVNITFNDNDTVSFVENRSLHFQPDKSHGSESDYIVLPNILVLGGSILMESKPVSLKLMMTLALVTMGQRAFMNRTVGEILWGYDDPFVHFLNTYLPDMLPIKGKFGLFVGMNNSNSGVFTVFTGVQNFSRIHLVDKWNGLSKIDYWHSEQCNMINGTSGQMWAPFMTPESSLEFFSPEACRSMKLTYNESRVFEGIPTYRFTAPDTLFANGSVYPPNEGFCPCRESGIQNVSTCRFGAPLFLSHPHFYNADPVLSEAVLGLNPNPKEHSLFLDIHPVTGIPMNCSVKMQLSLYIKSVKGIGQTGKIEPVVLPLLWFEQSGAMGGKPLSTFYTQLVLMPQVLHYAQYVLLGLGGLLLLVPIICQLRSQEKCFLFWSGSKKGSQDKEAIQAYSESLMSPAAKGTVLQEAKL
MIN6 prolif: induces beta-cell replication in MIN6 cells; MIN6 cells proliferation, ATPlite luminescence, 48 h; cells starved in 0.2% serum; 100% = growth in 10% serum; proliferation, % at 10 µM; actives 0.29% (n = 330,000); AID 2380;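 active = compounds whose signal lies at least 3.5 SD above the mean of all wells on their plate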;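 note: 0% = DMSO-treated cells in low-serum medium and 100% = 10% serum control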
DiI quencher: quenches DiI-HDL fluorescence, an SR-BI assay artifact. cell-free DiI-HDL fluorescence quenching, 30 min. shares compounds with SR-BI HDL uptake. AC50, µM (series often up to 35 µM), without a hit: at the highest dose activity change, negative = quenching. actives 20% (n = 470). AID 540326;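 active = quenching, a falling signal, with AC50 below a set limit tied to the top valid dose, actives reach about 32 µM in these data; inconclusive = no clear call, values can overlap the other calls; inactive = rising signal, and the rest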
Active calls of the source: *; ? = inconclusive; / = no result shown.

SMILES | SR-BI uptake up | HTR2A ag | Calb FLC | Ins promoter up | SR-BI HDL uptake | MIN6 prolif | DiI quencher
COc1cc(OC)cc(C(=O)Nc2cccc(NC(C)=O)c2)c1 | -25 | 2 | -3 | -0.25 | 25 | -1 | /
Cc1ccc2nc(-c3ccc(NS(C)(=O)=O)cc3)cc(-c3ccccc3)c2c1 | -34 | 5 | 32 | 2.4 | 34 | -6 | /
N#C/C(=C\c1ccc(N2CCCCC2)o1)C(N)=O | 6 | 0 | -3 | / | -6 | -1 | /
Cc1ccc(-c2csc(N3CCN(c4ccc5nc(-c6ccncc6)n(CCN6CCCCC6)c5c4)CC3)n2)cc1 | -70 | -5 | 13 | / | 70* | -6 | -19%
CC(C)(C)C(=O)Nc1sc2c(c1-c1nc3ccccc3[nH]1)CCCC2 | -104 | 10 | -5 | 0.84 | 104* | 0 | 9µM*
CCCC(=O)N1CCC1(C)C(=O)Nc1ccc(OC(F)F)cc1 (stereo not given) | / | 2 | / | / | / | / | /
CCCS(=O)(=O)NC(=O)C1(C)CCCN(C(=O)c2ccccc2F)C1 (stereo not given) | / | 3 | / | / | / | / | /
O=C(NCc1ccco1)/C(=C\c1cccs1)NC(=O)c1cccs1 | 9 | 2 | 3 | -0.12 | -9 | -1 | /
CC(C)N1CCc2c(sc(NC(=O)c3cc4cc([N+](=O)[O-])ccc4s3)c2C(N)=O)C1 | -18 | 2 | 27 | / | 18 | -7 | /
O=C(Nc1ncc(Cc2cccc(C(F)(F)F)c2)s1)c1ccc(-c2cccc([N+](=O)[O-])c2)o1 | -51 | 7 | -5 | -0.83 | 51 | 0 | -10%
O=C(Cn1cnc2c(nnn2Cc2ccc(Cl)cc2)c1=O)NC1CCCC1 | 11 | 3 | -5 | -0.4 | -11 | -3 | /
CCCCN(C(=O)c1ccccc1Cl)C(CC(C)C)c1nc2ccccc2[nH]1 (stereo not given) | / | 0 | / | / | / | / | /
CCOC(=O)C1(Cc2cccc(Cl)c2)CCCN(C(=O)c2ccnn2C)C1 (stereo not given) | 9 | 4 | 4 | / | -9 | 3 | /
CCOC(=O)C(C)(C)Sc1nc2c(cnn2-c2ccc(F)cc2)c(=O)[nH]1 | -77 | 2 | 22 | / | 77* | 0 | -6%
CCOC(=O)c1c(NC(=O)CSc2n[nH]c(-c3ccco3)n2)sc(C)c1C | 18 | 1 | -8 | 0.02 | -18 | 0 | /
COc1ccc(N2CC(C(=O)N3CCN(S(=O)(=O)c4ccc(F)c(F)c4)CC3)CC2=O)c(OC)c1 (stereo not given) | 4 | -2 | / | / | -4 | / | 6%
Cc1ccsc1-c1nc(-c2ccccc2)c(-c2ccccc2)[nH]1 | -71 | 3 | 1 | -0.61 | 71* | -2 | 32µM*
COc1ccc(C2C(C#N)=C(N)N(c3ccccc3C#N)C3=C2C(=O)CCC3)cc1CN1CCCC1 (stereo not given) | -3 | 0 | -10 | 0.34 | 3 | 1 | -4%
Cc1c(C(=O)OCC2CCCO2)[nH]c2c1C(=O)CC(c1ccco1)C2 (stereo not given) | -53 | -1 | 11 | -0.2 | 53 | 3 | -10%
COc1cc(/C=N/NC(=O)Cc2csc(C)n2)ccc1OCC(C)C | -82 | -4 | 28 | -0.44 | 82* | -4 | -2%
COc1cc(OC)cc(C(=O)Nc2cccc(NC(=O)c3cc(OC)cc(OC)c3)n2)c1 | -82 | -1 | -1 | / | 82* | -1 | 6%
CCOc1ccc(CCNC(=O)CS(=O)(=O)Cc2nc(-c3ccc(OC)cc3)oc2C)cc1 | -28 | 3 | -6 | / | 28 | 4 | /
CCc1cc(=O)oc2c3c(cc(OCC(=O)NCc4ccco4)c12)OC(C)(C)CC3 | -76 | -2 | 1 | / | ? | 6 | 0%
COc1ccc(S(=O)(=O)N2CCOCC2)cc1NC(=O)c1cc2c(s1)CCCC2 | -29 | 0 | -22 | 0.01 | 29 | -1 | /
COc1ccc(CCn2c(C)cc(C(=O)CSc3nc(N)cc(=O)[nH]3)c2C)cc1 | -81 | 1 | -2 | -0.18 | 81* | -6 | 1%
SMILES | SR-BI uptake up | HTR2A ag | Calb FLC | Ins promoter up | SR-BI HDL uptake | MIN6 prolif | DiI quencher
CC(C(=O)NCc1ccccc1)N(Cc1ccccc1Cl)C(=O)c1snc(C(N)=O)c1N (stereo not given) | -84 | 6 | 0 | / | 84* | 2 | 2%
Cc1ccccc1OCC(=O)N/N=C/c1ccc([N+](=O)[O-])o1 | -17 | -2 | 30 | -0.65 | 17 | -5 | /
Brc1ccc2nc(C3CCCCC3)c(CC3CCCCC3)n2c1 | / | 2 | / | / | / | / | /
COc1ccccc1Nc1nc(-c2c(C)[nH]c3ccccc23)cs1 | -72 | 0 | / | -0.52 | 72* | / | 5.6µM*
CC(C)NC(=O)CN1CCN(Cc2nc(C(c3ccccc3)c3ccccc3)no2)CC1 | -10 | 0 | 5 | 0.39 | 10 | 6 | /
O=C(Nc1ccc(-c2csc(Nc3ccccc3)n2)cc1)c1cccc(C(F)(F)F)c1 | -114 | -1 | 12 | -1.7 | 114* | -8 | 1.5µM*
Cc1csc(NC(=O)CCC(=O)N(CC(=O)NC2CCCC2)Cc2ccccc2)n1 | / | 9 | -8 | / | / | -3 | /
COc1cc(/C=C2\SC(=Nc3ccccc3)N(CCc3c[nH]c4ccccc34)C2=O)ccc1OC(C)C(=O)O (stereo not given) | -23 | 1 | 32 | 0.02 | 23 | 0 | /
COc1ccc(NC(=O)C2CC(c3c(F)cccc3Cl)=NO2)cc1OC (stereo not given) | -22 | -2 | 9 | / | 22 | -2 | /
Cn1c(N)c(C(=O)COC(=O)CCC2CCCCC2)c(=O)n(C)c1=O | -2 | 4 | -6 | -0.13 | 2 | -1 | /
CC(C)c1cc(CNC(=O)C2CCC(=O)N(CCc3ccc(Cl)cc3)C2)on1 (stereo not given) | -78 | 5 | -6 | / | 78* | 2 | -1%
CCC1CCCCN1C(=O)CSc1nnc(-c2ccco2)o1 (stereo not given) | -76 | 0 | / | -1.4 | 76* | 1 | -6%
O=C(NC1CCCCC1)C1c2ccccc2OCC(=O)N1CCc1c[nH]c2ccccc12 (stereo not given) | / | 3 | / | / | / | / | /
CCOC(=O)C1CCCN(C(=O)c2cc(COc3ccc(C)nc3)on2)C1 (stereo not given) | 15 | 8 | 1 | / | -15 | -1 | -1%
O=C(Nc1cccc(NC(=O)c2ccccc2Cl)c1)c1ccc(F)cc1 | -79 | 2 | 3 | / | 79* | -3 | -1%
Cc1ccnc2nc(C(=O)OC(C)C(=O)NCc3ccccc3)nn12 (stereo not given) | 10 | -3 | / | / | -10 | 2 | /
CCCCN(Cc1ccccc1)c1ncnc2nc[nH]c12 | -74 | -2 | -1 | -0.35 | 74* | 2 | 0%
COc1ccc(CNC(=O)CCn2c(=O)oc3ccccc32)cc1 | 16 | -3 | 4 | -0.12 | -16 | 0 | /

Source: PubChem
